In ChEMBL document CHEMBL3351461, “Discovery of novel, dual mechanism ERK inhibitors by affinity selection screening of an inactive kinase” (J Med Chem, 2014):
Values belong to the compound of their own block, whether it stands above or below them. Activity calls are given as the source filed them. The rule behind the calls is not given here.

Columns and labels:
[1] = target: Mitogen-activated protein kinase 1 (Mus musculus) (UniProt P63085); test: Inhibition of inactive ERK2 (mouse) coupled with human MEK1 using IMAP peptide substrate after 30 mins by coupled ERK2 assay
[2] = target: T1, Mitogen-activated protein kinase 1 (Homo sapiens, UniProt P28482); test: Binding to phosphorylated ERK2 (unknown origin) by temperature dependent fluorescence (TdF) assay
[3] = target: T2, Dual specificity mitogen-activated protein kinase kinase; MEK1/2 (Homo sapiens) (UniProt P36507+Q02750); test: Binding affinity to unphosphorylated MEK (unknown origin) by temperature dependent fluorescence (TdF) assay
[4] = target: T1, Mitogen-activated protein kinase 1; test: Binding to unphosphorylated ERK2 (unknown origin) by temperature dependent fluorescence (TdF) assay
[5] = target: T1, Mitogen-activated protein kinase 1; test: Inhibition of activated ERK2 (unknown origin) using IMAP peptide substrate after 30 mins by activated ERK2 assay
In short: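 IMAP fluorescence-polarization assay. Started with 1 μM substrate peptide (100 nM fluorescein-labelled) and 30 μM ATP. Run 30 min, stopped with IMAP beads, read after 30 min. N = 2.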

[6] = target: T2, Dual specificity mitogen-activated protein kinase kinase; MEK1/2 (Homo sapiens); test: Binding affinity to phosphorylated MEK (unknown origin) by temperature dependent fluorescence (TdF) assay
[7] = target: Tyrosine-protein kinase ABL1 (Homo sapiens, UniProt P00519); test: Inhibition of ABL (unknown origin)
[8] = target: Protein kinase C alpha type (Homo sapiens, UniProt P17252); test: Inhibition of PKCA (unknown origin)
[9] = target: Serine/threonine-protein kinase B-raf (Homo sapiens, UniProt P15056); test: Inhibition of B-RAF (unknown origin)
[10] = target: Rho-associated protein kinase 2 (Homo sapiens, UniProt O75116); test: Inhibition of ROCK2 (unknown origin)
[11] = target: Glycogen synthase kinase-3 beta (Homo sapiens, UniProt P49841); test: Inhibition of GSK3beta (unknown origin)
[12] = target: Cyclin-dependent kinase 6 (Homo sapiens, UniProt Q00534); test: Inhibition of CDK6 (unknown origin)
Ephrin type-B receptor 4 = Ephrin type-B receptor 4 (Homo sapiens, UniProt P54760); test: Inhibition of EPHB4 (unknown origin)
[13] = target: Cyclin-dependent kinase 2 (Homo sapiens, UniProt P24941); test: Inhibition of CDK2 (unknown origin)
A2058 [14] = test: Inhibition of RSK phosphorylation in human A2058 cells after 4 hrs by immunoblotting analysis; type: cell-based
[15] = target: Serine/threonine-protein kinase Chk1 (Homo sapiens, UniProt O14757); test: Inhibition of CHK1 (unknown origin)
COLO 205 = test: Cytotoxicity against human COLO205 cells expressing BRAF mutant after 3 days by proliferation assay; type: functional, cell-based; settings: COLO 205, 72 h
In short: (§1)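 A2058, Colo-205 (2000 cells/well) or A375SM (1500 cells/well) in RPMI1640 with 10% FBS and penicillin–streptomycin, on collagen-coated plates. Cells attach for 2 h, then compound is added in DMSO (final 1.0% or 0.1%). Incubated 3 days at 37 °C, 5% CO2. Viability read by CellTiter-Glo luminescence.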

[16] = target: Tyrosine-protein kinase JAK2 (Homo sapiens, UniProt O60674); test: Inhibition of JAK2 (unknown origin)
[17] = target: Tyrosine-protein kinase Lck (Homo sapiens, UniProt P06239); test: Inhibition of LCK (unknown origin)
[18] = target: Interleukin-1 receptor-associated kinase 4 (Homo sapiens, UniProt Q9NWZ3); test: Inhibition of IRAK4 (unknown origin)
[19] = target: Testis-specific serine/threonine-protein kinase 2 (Homo sapiens, UniProt Q96PF2); test: Inhibition of TSSK2 (unknown origin)
[20] = target: Serine/threonine-protein kinase Nek2 (Homo sapiens, UniProt P51955); test: Inhibition of NEK2 (unknown origin)
[21] = target: Cyclin-dependent kinase 4 (Homo sapiens, UniProt P11802); test: Inhibition of CDK4 (unknown origin)
[22] = target: RAC-alpha serine/threonine-protein kinase (Homo sapiens, UniProt P31749); test: Inhibition of AKT1 (unknown origin)
[23] = target: Inhibitor of nuclear factor kappa-B kinase subunit beta (Homo sapiens, UniProt O14920); test: Inhibition of IKKbeta (unknown origin)
[24] = target: Receptor-type tyrosine-protein kinase FLT3 (Homo sapiens, UniProt P36888); test: Inhibition of FLT3 (unknown origin)
[25] = target: Dual specificity mitogen-activated protein kinase kinase 1 (Homo sapiens, UniProt Q02750); test: Inhibition of MEK1 (unknown origin)
[26] = target: Epidermal growth factor receptor (Homo sapiens, UniProt P00533); test: Inhibition of EGFR (unknown origin)
[27] = target: Serine/threonine-protein kinase PLK3 (Homo sapiens, UniProt Q9H4B4); test: Inhibition of PLK3 (unknown origin)
CHL-1 = test: Cytotoxicity against human CHL-1 cells expressing wild type BRAF after 3 days by proliferation assay; type: functional, cell-based; settings: CHL-1, 72 h
[28] = target: Casein kinase I isoform delta (Homo sapiens, UniProt P48730); test: Inhibition of CSNK1D (unknown origin)
A2058 [29] = test: Cytotoxicity against human A2058 cells expressing BRAF mutant after 3 days by proliferation assay; type: functional, cell-based; settings: A2058, 72 h
In short: as §1

[30] = target: Vascular endothelial growth factor receptor 1 (Homo sapiens, UniProt P17948); test: Inhibition of VEGFR1 (unknown origin)
[31] = target: Mitogen-activated protein kinase 3 (Homo sapiens) (UniProt P27361); test: Inhibition of ERK1 phosphorylation in human A2058 cells after 4 hrs by immunoblotting analysis; type: cell-based
In short: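 A2058 cells treated 4 h at 37 °C with 0–10000 nM compound (150, 312, 625, 1250, 2500, 5000, 10000 nM). Equal-protein lysates immunoblotted for phospho-ERK1,2 and total ERK1,2, developed by ECL. A MEK inhibitor serves as positive control.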

[32] = Cytotoxicity against human A375SM cells expressing BRAF mutant after 3 days by proliferation assay; type: functional, cell-based; settings: A375-SM, 72 h
In short: as §1

[33] = target: Serine/threonine-protein kinase 3 (Homo sapiens, UniProt Q13188); test: Inhibition of MST2 (unknown origin)
[34] = target: Insulin-like growth factor 1 receptor (Homo sapiens, UniProt P08069); test: Inhibition of IGF1R (unknown origin)
[35] = target: Hepatocyte growth factor receptor (Homo sapiens, UniProt P08581); test: Inhibition of MET (unknown origin)
[36] = target: Mitogen-activated protein kinase 11 (Homo sapiens, UniProt Q15759); test: Inhibition of p38beta (unknown origin)
[37] = target: Ribosomal protein S6 kinase alpha-3 (Homo sapiens, UniProt P51812); test: Inhibition of RSK2 (unknown origin)

T2 sequence (P36507 whole entry, looked up): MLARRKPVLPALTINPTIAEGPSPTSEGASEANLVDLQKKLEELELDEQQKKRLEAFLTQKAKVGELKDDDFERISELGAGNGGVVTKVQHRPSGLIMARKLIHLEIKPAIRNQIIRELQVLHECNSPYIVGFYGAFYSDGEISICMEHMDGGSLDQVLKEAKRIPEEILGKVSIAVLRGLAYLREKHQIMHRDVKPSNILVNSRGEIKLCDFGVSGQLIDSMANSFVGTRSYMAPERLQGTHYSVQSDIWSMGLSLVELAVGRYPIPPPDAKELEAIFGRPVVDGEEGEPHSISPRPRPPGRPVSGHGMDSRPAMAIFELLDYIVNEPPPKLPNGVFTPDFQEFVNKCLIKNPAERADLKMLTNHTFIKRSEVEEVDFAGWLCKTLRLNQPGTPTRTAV
T2 sequence (Q02750 whole entry, looked up): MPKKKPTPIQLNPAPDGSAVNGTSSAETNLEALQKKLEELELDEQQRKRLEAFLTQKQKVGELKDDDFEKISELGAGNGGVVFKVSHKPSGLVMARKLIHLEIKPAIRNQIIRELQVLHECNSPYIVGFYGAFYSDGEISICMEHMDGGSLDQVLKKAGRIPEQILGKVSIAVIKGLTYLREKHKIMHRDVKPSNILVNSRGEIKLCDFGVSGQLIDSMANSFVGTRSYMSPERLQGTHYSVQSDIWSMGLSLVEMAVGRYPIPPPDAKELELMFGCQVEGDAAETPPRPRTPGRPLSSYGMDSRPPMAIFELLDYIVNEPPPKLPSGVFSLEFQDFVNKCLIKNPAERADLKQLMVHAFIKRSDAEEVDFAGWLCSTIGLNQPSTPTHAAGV
T1 sequence (P28482 whole entry): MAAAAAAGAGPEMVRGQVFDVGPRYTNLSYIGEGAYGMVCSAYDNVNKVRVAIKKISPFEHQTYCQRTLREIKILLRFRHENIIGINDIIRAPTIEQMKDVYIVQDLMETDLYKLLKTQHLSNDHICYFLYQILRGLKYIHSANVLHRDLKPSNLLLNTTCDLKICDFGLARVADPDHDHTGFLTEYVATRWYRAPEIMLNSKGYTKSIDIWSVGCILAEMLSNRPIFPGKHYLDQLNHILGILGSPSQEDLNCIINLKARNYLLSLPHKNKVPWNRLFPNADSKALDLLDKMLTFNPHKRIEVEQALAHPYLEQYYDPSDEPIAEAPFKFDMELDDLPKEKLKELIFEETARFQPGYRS
Mitogen-activated protein kinase 1 (Mus musculus), sequence (P63085 whole entry, looked up): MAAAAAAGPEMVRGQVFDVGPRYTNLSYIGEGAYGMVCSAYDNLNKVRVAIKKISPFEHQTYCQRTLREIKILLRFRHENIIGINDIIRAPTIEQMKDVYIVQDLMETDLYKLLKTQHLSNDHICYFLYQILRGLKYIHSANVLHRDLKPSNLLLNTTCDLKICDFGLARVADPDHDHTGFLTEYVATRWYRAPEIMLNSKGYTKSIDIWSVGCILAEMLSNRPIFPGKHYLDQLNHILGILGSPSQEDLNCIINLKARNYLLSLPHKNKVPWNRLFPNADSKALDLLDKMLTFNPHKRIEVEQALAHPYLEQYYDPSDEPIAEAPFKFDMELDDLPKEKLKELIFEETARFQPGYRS
Ephrin type-B receptor 4, sequence (P54760 whole entry): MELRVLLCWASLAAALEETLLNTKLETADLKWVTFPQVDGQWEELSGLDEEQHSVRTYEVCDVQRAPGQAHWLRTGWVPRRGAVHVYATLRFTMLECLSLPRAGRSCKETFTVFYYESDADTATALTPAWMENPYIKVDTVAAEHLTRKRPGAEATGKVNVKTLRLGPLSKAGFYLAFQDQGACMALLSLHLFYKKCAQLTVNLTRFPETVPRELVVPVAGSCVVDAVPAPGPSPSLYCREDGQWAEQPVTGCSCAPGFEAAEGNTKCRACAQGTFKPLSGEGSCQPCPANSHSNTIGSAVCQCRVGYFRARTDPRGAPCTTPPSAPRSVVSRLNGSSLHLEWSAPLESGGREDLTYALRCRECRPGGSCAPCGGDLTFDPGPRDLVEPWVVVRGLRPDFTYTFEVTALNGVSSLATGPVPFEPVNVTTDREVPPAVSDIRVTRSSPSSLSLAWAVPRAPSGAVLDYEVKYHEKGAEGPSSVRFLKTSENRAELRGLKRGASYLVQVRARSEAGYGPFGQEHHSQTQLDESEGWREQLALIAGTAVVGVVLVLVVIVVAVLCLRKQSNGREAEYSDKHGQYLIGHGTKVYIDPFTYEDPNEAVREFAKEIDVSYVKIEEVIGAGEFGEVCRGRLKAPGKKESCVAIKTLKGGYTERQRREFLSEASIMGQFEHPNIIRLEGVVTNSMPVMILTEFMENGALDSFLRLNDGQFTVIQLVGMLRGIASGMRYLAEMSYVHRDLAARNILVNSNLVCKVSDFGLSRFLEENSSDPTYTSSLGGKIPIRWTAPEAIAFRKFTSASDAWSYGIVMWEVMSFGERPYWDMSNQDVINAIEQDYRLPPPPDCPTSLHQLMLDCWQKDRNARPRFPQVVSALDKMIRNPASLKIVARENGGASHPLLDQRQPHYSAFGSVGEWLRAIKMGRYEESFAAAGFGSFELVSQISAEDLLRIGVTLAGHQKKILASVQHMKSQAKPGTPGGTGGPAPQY
Tyrosine-protein kinase Lck, sequence (P06239 whole entry): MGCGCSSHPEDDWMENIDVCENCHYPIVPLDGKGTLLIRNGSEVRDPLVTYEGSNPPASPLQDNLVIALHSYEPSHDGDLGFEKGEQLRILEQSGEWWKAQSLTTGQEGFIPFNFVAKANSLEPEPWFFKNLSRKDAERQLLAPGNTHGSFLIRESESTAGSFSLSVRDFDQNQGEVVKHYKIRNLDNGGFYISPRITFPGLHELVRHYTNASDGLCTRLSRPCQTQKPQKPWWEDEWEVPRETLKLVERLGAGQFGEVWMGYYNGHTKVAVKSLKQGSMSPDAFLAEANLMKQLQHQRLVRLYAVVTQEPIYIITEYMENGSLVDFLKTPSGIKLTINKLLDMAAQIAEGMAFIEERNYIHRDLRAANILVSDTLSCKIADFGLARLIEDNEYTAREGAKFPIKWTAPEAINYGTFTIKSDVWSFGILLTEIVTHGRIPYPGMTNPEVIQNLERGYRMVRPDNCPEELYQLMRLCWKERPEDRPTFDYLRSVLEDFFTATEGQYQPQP
Serine/threonine-protein kinase PLK3, sequence (Q9H4B4 whole entry): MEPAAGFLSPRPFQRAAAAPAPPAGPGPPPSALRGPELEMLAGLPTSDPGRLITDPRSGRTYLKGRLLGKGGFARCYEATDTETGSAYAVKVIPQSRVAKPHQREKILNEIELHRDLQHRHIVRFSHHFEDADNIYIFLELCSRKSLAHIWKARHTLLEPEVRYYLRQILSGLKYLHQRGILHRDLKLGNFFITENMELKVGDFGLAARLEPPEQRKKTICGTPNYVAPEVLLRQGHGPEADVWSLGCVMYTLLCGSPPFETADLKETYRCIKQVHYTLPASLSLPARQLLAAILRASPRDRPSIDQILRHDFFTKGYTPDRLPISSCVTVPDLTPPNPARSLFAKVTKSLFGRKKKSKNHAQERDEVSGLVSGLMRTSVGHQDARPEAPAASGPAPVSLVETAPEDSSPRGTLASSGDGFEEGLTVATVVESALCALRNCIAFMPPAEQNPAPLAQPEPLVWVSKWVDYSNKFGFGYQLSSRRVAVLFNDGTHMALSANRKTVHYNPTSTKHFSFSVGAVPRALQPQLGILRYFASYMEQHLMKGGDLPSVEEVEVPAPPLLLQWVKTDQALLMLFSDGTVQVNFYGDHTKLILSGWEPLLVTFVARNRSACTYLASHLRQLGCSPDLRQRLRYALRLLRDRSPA
Vascular endothelial growth factor receptor 1, sequence (P17948 whole entry): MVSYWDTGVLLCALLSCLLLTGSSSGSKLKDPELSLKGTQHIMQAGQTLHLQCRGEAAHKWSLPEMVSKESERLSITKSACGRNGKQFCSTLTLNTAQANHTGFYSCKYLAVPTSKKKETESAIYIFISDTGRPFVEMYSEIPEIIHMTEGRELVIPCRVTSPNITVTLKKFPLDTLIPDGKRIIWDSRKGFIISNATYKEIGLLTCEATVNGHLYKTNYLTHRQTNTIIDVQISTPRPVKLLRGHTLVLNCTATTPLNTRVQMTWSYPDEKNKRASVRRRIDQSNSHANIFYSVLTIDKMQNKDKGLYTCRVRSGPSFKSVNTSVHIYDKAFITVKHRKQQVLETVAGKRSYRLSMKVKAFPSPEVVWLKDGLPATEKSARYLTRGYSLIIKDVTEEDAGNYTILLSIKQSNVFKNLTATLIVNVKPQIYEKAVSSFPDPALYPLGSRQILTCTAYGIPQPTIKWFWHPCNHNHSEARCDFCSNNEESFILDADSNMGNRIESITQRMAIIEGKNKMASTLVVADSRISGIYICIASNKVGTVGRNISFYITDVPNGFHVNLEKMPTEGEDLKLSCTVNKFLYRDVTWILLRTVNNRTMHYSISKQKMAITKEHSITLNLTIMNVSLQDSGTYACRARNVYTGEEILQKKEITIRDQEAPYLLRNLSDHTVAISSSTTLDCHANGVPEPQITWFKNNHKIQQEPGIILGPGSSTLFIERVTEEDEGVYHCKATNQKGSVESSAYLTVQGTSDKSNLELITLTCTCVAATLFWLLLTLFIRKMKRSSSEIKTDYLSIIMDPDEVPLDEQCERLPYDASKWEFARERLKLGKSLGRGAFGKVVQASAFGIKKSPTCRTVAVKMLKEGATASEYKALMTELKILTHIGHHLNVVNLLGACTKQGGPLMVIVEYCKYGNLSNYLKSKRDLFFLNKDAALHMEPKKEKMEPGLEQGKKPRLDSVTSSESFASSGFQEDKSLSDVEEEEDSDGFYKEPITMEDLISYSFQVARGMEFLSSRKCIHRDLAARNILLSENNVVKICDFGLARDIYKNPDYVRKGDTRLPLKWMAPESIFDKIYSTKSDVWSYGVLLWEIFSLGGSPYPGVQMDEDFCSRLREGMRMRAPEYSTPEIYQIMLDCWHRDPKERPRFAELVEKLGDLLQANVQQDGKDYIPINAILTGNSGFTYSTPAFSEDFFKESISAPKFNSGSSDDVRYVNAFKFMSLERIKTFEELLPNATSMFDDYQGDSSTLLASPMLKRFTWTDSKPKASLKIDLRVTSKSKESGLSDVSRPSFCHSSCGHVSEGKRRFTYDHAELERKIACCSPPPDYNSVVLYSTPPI

IC50 [1]: 3.6 µM
Kd [2]: 0.87 µM
Activity [3]: inactive
Kd [4]: 0.36 µM
IC50 [5]: 32 µM
Activity [6]: inactive
Compound: CC(=O)c1ccc(N2CCN(C(=O)CN3CC[C@H](C(=O)Nc4ccc(O)c(Cl)c4)C3)CC2)cc1

IC50 [1]: 1.3 µM
Kd [2]: 0.63 µM
Activity [3]: inactive
Kd [4]: 0.28 µM
IC50 [5]: 11.6 µM
Activity [6]: inactive
Compound: CC(=O)c1ccc(N2CCN(C(=O)CN3CC[C@@H](C(=O)Nc4ccc(O)c(F)c4)C3)CC2)cc1

IC50 [7]: > 30 µM
IC50 [8]: > 30 µM
IC50 [9]: > 30 µM
IC50 [10]: > 30 µM
IC50 [11]: > 50 µM
IC50 [12]: > 50 µM
IC50 (Ephrin type-B receptor 4): > 30 µM
IC50 [13]: > 50 µM
IC50 [15]: > 30 µM
IC50 [1]: 0.36 µM
IC50 [16]: > 30 µM
IC50 [17]: > 30 µM
IC50 [18]: > 30 µM
IC50 [19]: > 30 µM
IC50 [20]: > 30 µM
IC50 [21]: > 50 µM
IC50 [22]: > 30 µM
IC50 [23]: > 30 µM
IC50 [24]: > 30 µM
IC50 [25]: > 20 µM
IC50 [26]: > 50 µM
IC50 [27]: > 30 µM
Kd [2]: 0.14 µM
IC50 [28]: > 30 µM
IC50 [30]: > 50 µM
inhibition [31]: Dose-dependent effect
IC50 [33]: > 30 µM
IC50 [34]: > 30 µM
Activity [3]: inactive
IC50 [35]: > 30 µM
Kd [4]: 0.05 µM
IC50 [36]: > 50 µM
IC50 [37]: 27 µM
IC50 [5]: 2.6 µM
Activity [6]: inactive
Compound: CC(=O)c1ccc(N2CCN(C(=O)CN3CC[C@@H](C(=O)Nc4ccc(O)c(Cl)c4)C3)CC2)cc1
inhibition (A2058 [14]): Dose-dependent effect
IC50 (COLO 205): 10.8 µM
IC50 (CHL-1): > 100 µM
IC50 (A2058 [29]): 28.8 µM
IC50 [32]: 11.5 µM

IC50 [1]: 12.7 µM
Kd [2]: > 10 µM
Activity [3]: inactive
Kd [4]: > 10 µM
IC50 [5]: 50 µM
Activity [6]: inactive
Compound: CC(=O)c1ccc(N2CCN(C(=O)CN3CC[C@@H](C(=O)Nc4ccc(O)cc4Cl)C3)CC2)cc1

IC50 [1]: 0.7 µM
Kd [2]: 0.15 µM
Activity [3]: inactive
Kd [4]: 0.07 µM
IC50 [5]: 2.1 µM
Activity [6]: inactive
Compound: O=C(Nc1ccc(O)c(Cl)c1)[C@@H]1CCN(CC(=O)N2CCN(c3cccc(Cl)c3)CC2)C1

IC50 [1]: 0.48 µM
Kd [2]: 0.27 µM
Activity [3]: inactive
Kd [4]: 0.17 µM
IC50 [5]: 1.6 µM
Activity [6]: inactive
Compound: O=C(Nc1ccc(O)c(Cl)c1)[C@@H]1CCN(CC(=O)N2CCN(c3nc4ccccc4s3)CC2)C1

IC50 [1]: 0.025 µM
Kd [2]: > 10 µM
Kd [4]: > 10 µM
IC50 [5]: > 40 µM
Compound: O=C(NOC[C@H](O)CO)c1ccc(F)c(F)c1Nc1ccc(I)cc1F [MIRDAMETINIB]

IC50 [1]: > 10 µM
Kd [2]: > 10 µM
Activity [3]: inactive
Kd [4]: > 10 µM
Activity [6]: inactive
Compound: CC(=O)c1ccc(N2CCN(C(=O)CN3CC[C@@H](C(=O)Nc4cc(Cl)c(O)c(Cl)c4)C3)CC2)cc1

IC50 [1]: 5 µM
Kd [2]: 2.65 µM
Activity [3]: inactive
Kd [4]: 0.93 µM
IC50 [5]: 8.2 µM
Activity [6]: inactive
Compound: O=C(Nc1ccc(O)c(Cl)c1)[C@@H]1CCN(CC(=O)N2CCN(c3ccc(Br)cc3)CC2)C1

IC50 [1]: 1.4 µM
Kd [2]: 0.33 µM
Activity [3]: inactive
Kd [4]: 0.12 µM
IC50 [5]: 5.5 µM
Activity [6]: inactive
Compound: O=C(Nc1ccc(O)c(Cl)c1)[C@@H]1CCN(CC(=O)N2CCN(c3ccc(-c4ccoc4)cc3)CC2)C1

IC50 [1]: 0.44 µM
Activity [3]: inactive
IC50 [5]: 3.6 µM
Activity [6]: inactive
Compound: CC(=O)c1ccc(N2CCN(C(=O)CN3CC[C@@H](C(=O)Nc4ccc(O)c(Br)c4)C3)CC2)cc1

IC50 [1]: 3.4 µM
Kd [2]: 1.65 µM
Activity [3]: inactive
Kd [4]: 0.92 µM
IC50 [5]: 12.2 µM
Activity [6]: inactive
Compound: O=C(Nc1ccc(O)cc1)C1CCN(CC(=O)N2CCN(c3cccc(Cl)c3)CC2)C1 (racemic)

IC50 [1]: 1.2 µM
Kd [2]: 0.27 µM
Activity [3]: inactive
Kd [4]: 0.15 µM
IC50 [5]: 4.2 µM
Activity [6]: inactive
Compound: CC(=O)c1ccc(N2CCN(C(=O)CN3CCC(C(=O)Nc4ccc(O)c(Cl)c4)C3)CC2)cc1 (racemic)

IC50 [1]: 4.2 µM
Activity [3]: inactive
IC50 [5]: 2.5 µM
Activity [6]: inactive
Compound: CC(=O)c1ccc(N2CCN(C(=O)CN3CC[C@@H](C(=O)Nc4ccc(O)c(C)c4)C3)CC2)cc1

IC50 [1]: 4 µM
Kd [2]: 1.89 µM
Activity [3]: inactive
Kd [4]: 1.06 µM
IC50 [5]: 18.6 µM
Activity [6]: inactive
Compound: CC(=O)c1ccc(N2CCN(C(=O)CN3CCC(C(=O)Nc4ccc(O)cc4)C3)CC2)cc1 (racemic)

IC50 [1]: 5.6 µM
Kd [2]: 0.72 µM
Activity [3]: inactive
Kd [4]: 0.15 µM
IC50 [5]: 4.4 µM
Activity [6]: inactive
Compound: O=C(Nc1ccc(O)c(Cl)c1)[C@@H]1CCN(CC(=O)N2CCN(c3ccc(-c4ccccc4)cc3)CC2)C1

IC50 [1]: 2.1 µM
Kd [2]: 0.98 µM
Activity [3]: inactive
Kd [4]: 0.29 µM
IC50 [5]: 20 µM
Activity [6]: inactive
Compound: O=C(Nc1ccc(O)c(Cl)c1)[C@@H]1CCN(CC(=O)N2CCN(c3ccc(-c4ccsc4)cc3)CC2)C1
